Test results as given in ChEMBL document CHEMBL1949555, “Piperazine-2,3-dicarboxylic acid derivatives as dual antagonists of NMDA and GluK1-containing kainate receptors” (J Med Chem, 2012).

Tests used:
[1] = target: Ionotropic glutamate receptor NMDA 1/2D (Rattus norvegicus, UniProt P35439+Q62645); experiment: Antagonist activity rat recombinant GluN1/GluN2D receptor expressed in Xenopus laevis oocytes assessed as inhibition of glutamate-induced response by two-electrode voltage-clamp electrophysiology assay; type: functional, cell-based, Oocyte; details: read-out: Ki(app)
[2] = target: Glutamate receptor ionotropic, kainate 1 (Homo sapiens, UniProt P39086); experiment: Antagonist activity at human recombinant GluK1 receptor expressed in human HEK293 cells assessed as inhibition of glutamate-stimulated calcium influx by fluorescence assay; type: functional, cell-based
Sequence of Glutamate receptor ionotropic, kainate 1 (P39086 whole entry): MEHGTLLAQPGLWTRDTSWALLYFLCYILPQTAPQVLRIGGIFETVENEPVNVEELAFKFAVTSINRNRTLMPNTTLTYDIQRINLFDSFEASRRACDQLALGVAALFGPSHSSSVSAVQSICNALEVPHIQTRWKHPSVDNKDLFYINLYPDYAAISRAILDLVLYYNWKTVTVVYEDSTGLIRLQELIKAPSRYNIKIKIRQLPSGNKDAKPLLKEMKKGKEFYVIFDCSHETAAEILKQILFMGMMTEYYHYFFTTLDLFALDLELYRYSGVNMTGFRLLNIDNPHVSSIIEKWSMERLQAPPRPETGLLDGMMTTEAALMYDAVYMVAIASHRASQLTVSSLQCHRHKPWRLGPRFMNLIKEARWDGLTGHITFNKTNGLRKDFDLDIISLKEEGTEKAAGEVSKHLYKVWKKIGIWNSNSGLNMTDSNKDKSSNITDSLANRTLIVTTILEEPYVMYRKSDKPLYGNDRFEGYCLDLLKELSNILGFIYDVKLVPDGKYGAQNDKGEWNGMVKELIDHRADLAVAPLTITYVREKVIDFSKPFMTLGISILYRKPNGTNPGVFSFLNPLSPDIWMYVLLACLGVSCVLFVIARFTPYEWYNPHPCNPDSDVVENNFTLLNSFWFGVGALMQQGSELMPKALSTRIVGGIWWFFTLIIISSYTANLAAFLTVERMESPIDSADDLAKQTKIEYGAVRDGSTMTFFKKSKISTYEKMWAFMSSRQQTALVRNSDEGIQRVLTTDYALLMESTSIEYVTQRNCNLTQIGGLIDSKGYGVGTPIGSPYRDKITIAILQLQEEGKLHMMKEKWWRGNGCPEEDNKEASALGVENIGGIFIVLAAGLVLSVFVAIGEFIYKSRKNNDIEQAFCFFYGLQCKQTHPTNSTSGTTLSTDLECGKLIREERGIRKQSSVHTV
In short: (§1)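 HEK293 lines stably expressing homomeric human GluK1(Q) or GluK2(Q), passaged no more than 20 times. Ca2+ influx is read as fluorescence, with concanavalin A present. Test compound is added in a first run, then L-glutamate plus antagonist in a second run (final glutamate 30 μM for GluK1, 10 μM for GluK2). IC50 values are converted to KB. Means ± s.e.m.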

[3] = target: Glutamate NMDA receptor; Grin1/Grin2a (Rattus norvegicus, UniProt P35439+Q00959); experiment: Antagonist activity at rat recombinant GluN1/GluN2A receptor expressed in Xenopus laevis oocytes assessed as inhibition of glutamate-induced response by two-electrode voltage-clamp electrophysiology assay; type: functional, cell-based, Oocyte; details: read-out: Ki(app)
[4] = target: Glutamate NMDA receptor; Grin1/Grin2b (Rattus norvegicus, UniProt P35439+Q00960); experiment: Antagonist activity rat recombinant GluN1/GluN2B receptor expressed in Xenopus laevis oocytes assessed as inhibition of glutamate-induced response by two-electrode voltage-clamp electrophysiology assay; type: functional, cell-based, Oocyte; details: read-out: Ki(app)
In short: (§2)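 Two-electrode voltage clamp of oocytes expressing rat GluN1a with the given GluN2 subunit, held at −60 mV in buffer of 116 mM NaCl, 2 mM KCl, 0.3 mM BaCl2, 5 mM HEPES, pH 7.4. Response is the steady plateau to bath-applied 10 μM L-glutamate plus 10 μM glycine. IC50 converted to apparent Ki via Ki = IC50/(1 + [agonist]/EC50). Means ± s.e.m.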

[5] = target: Glutamate NMDA receptor; Grin1/Grin2c (Rattus norvegicus, UniProt P35439+Q00961); experiment: Antagonist activity rat recombinant GluN1/GluN2C receptor expressed in Xenopus laevis oocytes assessed as inhibition of glutamate-induced response by two-electrode voltage-clamp electrophysiology assay; type: functional, cell-based, Oocyte; details: read-out: Ki(app); in short: as §2
[6] = target: Glutamate receptor ionotropic, kainate 2 (Homo sapiens, UniProt Q13002); experiment: Antagonist activity at human recombinant GluK2 receptor expressed in human HEK293 cells assessed as inhibition of glutamate-stimulated calcium influx by fluorescence assay; type: functional, cell-based; in short: as §1
Sequence of Glutamate receptor ionotropic, kainate 2 (Q13002 whole entry): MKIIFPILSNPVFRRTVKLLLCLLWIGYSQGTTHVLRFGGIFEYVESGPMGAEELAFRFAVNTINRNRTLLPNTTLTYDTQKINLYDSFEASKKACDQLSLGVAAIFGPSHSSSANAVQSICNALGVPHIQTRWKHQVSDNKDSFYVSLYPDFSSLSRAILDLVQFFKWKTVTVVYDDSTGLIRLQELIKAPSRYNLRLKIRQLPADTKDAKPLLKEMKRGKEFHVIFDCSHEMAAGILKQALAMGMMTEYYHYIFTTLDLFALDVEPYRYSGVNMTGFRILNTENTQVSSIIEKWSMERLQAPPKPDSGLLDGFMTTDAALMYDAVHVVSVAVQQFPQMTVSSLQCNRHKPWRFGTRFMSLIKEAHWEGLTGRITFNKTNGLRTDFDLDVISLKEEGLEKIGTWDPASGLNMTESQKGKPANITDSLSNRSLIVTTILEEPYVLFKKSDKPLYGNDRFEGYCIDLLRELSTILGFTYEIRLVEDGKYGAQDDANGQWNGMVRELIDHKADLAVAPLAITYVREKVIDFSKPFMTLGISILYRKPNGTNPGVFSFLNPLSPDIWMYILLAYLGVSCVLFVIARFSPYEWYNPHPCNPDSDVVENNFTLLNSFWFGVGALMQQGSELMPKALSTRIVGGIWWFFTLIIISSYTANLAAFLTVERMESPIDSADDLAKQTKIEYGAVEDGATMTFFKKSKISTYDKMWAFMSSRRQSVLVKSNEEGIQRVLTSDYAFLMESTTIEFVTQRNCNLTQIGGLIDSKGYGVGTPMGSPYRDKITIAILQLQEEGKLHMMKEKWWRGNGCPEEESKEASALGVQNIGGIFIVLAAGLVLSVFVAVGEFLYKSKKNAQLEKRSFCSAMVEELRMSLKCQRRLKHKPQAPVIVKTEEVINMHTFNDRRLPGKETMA

Rattus norvegicus [7] = species: Rattus norvegicus; experiment: Selectivity ratio of Ki(app) for rat recombinant GluN1/GluN2A receptor to Ki(app) for rat recombinant GluN1/GluN2D receptor
Rattus norvegicus [8] = species: Rattus norvegicus; experiment: Selectivity ratio of Ki(app) for rat recombinant GluN1/GluN2B receptor to Ki(app) for rat recombinant GluN1/GluN2D receptor
In short: (§3)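 Rat GluN1a is co-expressed with GluN2A, 2B, 2C or 2D in Xenopus oocytes and recorded by two-electrode voltage clamp at −60 mV. Buffer is 116 mM NaCl, 2 mM KCl, 0.3 mM BaCl2, 5 mM HEPES, pH 7.4. The plateau response to bath-applied 10 μM L-glutamate plus 10 μM glycine is measured. Apparent Ki is IC50/(1+[agonist]/EC50).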

Rattus norvegicus [9] = species: Rattus norvegicus; experiment: Selectivity ratio of Ki(app) for rat recombinant GluN1/GluN2C receptor to Ki(app) for rat recombinant GluN1/GluN2D receptor; in short: as §3
[10] = test system: Kainate receptors (Rattus norvegicus); experiment: Displacement of [3H]-Kainate from native kainate receptors in rat brain homogenate; details: concentration not given here
[11] = Selectivity ratio of Kb for human recombinant GluK1 receptor to Ki(app) for rat recombinant GluN1/GluN2D receptor
[12] = Solubility of the compound in water at >100 uM; type: physicochemical; details: buffer
[13] = target: Glutamate NMDA receptor; Grin1/Grin2a (Rattus norvegicus) (UniProt P35439+Q00959); experiment: Antagonist activity at rat recombinant GluN1/GluN2A receptor expressed in Xenopus laevis oocytes assessed as inhibition of glutamate-induced response at 100 uM by two-electrode voltage-clamp electrophysiology assay; type: functional, cell-based; details: Oocyte
In short: (§4)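 Rat GluN1a co-expressed with GluN2A, 2B, 2C or 2D in Xenopus oocytes. Two-electrode voltage clamp at −60 mV in buffer of 116 mM NaCl, 2 mM KCl, 0.3 mM BaCl2, 5 mM HEPES, pH 7.4. Response is the steady plateau evoked by bath-applied 10 μM L-glutamate plus 10 μM glycine. Read-out is percent antagonism by 100 μM test compound.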

[14] = target: Glutamate NMDA receptor; Grin1/Grin2b (Rattus norvegicus) (UniProt P35439+Q00960); experiment: Antagonist activity rat recombinant GluN1/GluN2B receptor expressed in Xenopus laevis oocytes assessed as inhibition of glutamate-induced response at 100 uM by two-electrode voltage-clamp electrophysiology assay; type: functional, cell-based; details: Oocyte; in short: as §4
[15] = target: Ionotropic glutamate receptor NMDA 1/2D (Rattus norvegicus) (UniProt P35439+Q62645); experiment: Antagonist activity rat recombinant GluN1/GluN2D receptor expressed in Xenopus laevis oocytes assessed as inhibition of glutamate-induced response at 100 uM by two-electrode voltage-clamp electrophysiology assay; type: functional, cell-based; details: Oocyte; in short: as §4
[16] = target: Glutamate NMDA receptor; Grin1/Grin2c (Rattus norvegicus) (UniProt P35439+Q00961); experiment: Antagonist activity rat recombinant GluN1/GluN2C receptor expressed in Xenopus laevis oocytes assessed as inhibition of glutamate-induced response at 100 uM by two-electrode voltage-clamp electrophysiology assay; type: functional, cell-based; details: Oocyte; in short: as §4

Compound | Ki [1] | Kb [2] | Ki [3] | Ki [4] | Ki [5] | Kb [6] | further results
O=C(O)[C@H]1NCCN(S(=O)(=O)c2ccc(-c3ccccc3)cc2)[C@H]1C(=O)O | 10.9 µM | > 100 µM |  |  |  |  | 
O=C(O)[C@H]1NCCN(C(=O)c2ccc3ccc4ccccc4c3c2)[C@H]1C(=O)O | 2.4 µM | 14.2 µM | 22 µM | 17.2 µM | 5.2 µM | > 100 µM | Ratio Ki(app) (Rattus norvegicus [7]): 10; Ratio Ki(app) (Rattus norvegicus [8]): 7; Ratio Ki(app) (Rattus norvegicus [9]): 2; inhibition [10]: 10%
O=C(O)[C@H]1NCCN(C(=O)c2ccc3c(c2)CCc2cc(Br)ccc2-3)[C@H]1C(=O)O | 1 µM | 11.5 µM |  |  |  |  | 
O=C(O)[C@H]1NCCN(C(=O)c2ccc3c(ccc4cc(Br)ccc43)c2)[C@H]1C(=O)O | 0.15 µM | 8 µM |  |  |  | > 100 µM | 
O=C(O)[C@H]1NCCN(Cc2ccc3c(ccc4ccccc43)c2)[C@H]1C(=O)O | 3.2 µM | 39 µM |  |  |  |  | 
O=C(O)[C@@H]1[C@H](C(=O)O)NCCN1C(=O)c1ccc2c(ccc3ccccc32)c1 | 0.09 µM | 3 µM | 0.21 µM | 0.22 µM | 0.07 µM | > 100 µM | Ratio [11]: 30
O=C(O)[C@H]1NCCN(C(=O)c2ccc3c(c2)CCc2ccccc2-3)[C@H]1C(=O)O | 0.57 µM | 14.1 µM |  |  |  | > 100 µM | 
O=C(O)[C@H]1NCCN(C(=O)c2ccc(-c3ccccc3)cc2)[C@H]1C(=O)O | 4.3 µM | 9.8 µM |  |  |  | > 100 µM | 
O=C(O)[C@H]1NCCN(C(=O)c2ccc3ccccc3c2)[C@H]1C(=O)O |  | 45.6 µM |  |  |  |  | 
O=C(O)C1NCCN(C(=O)c2ccc3c(ccc4ccccc43)c2)C1C(=O)O (racemic) [listing 1 of 2 here] | 0.13 µM |  | 0.55 µM | 0.31 µM | 0.1 µM |  | 
O=C(O)[C@@H]1NCCN(C(=O)c2ccc3c(ccc4ccccc43)c2)[C@H]1C(=O)O (racemic) | 6 µM | 59.2 µM |  |  |  |  | 
O=C(O)C1NCCN(C(=O)c2ccc3c(ccc4ccccc43)c2)C1C(=O)O (racemic) [listing 2 of 2 here] |  | 7.5 µM |  |  |  | > 100 µM | 
O=C(O)[C@H]1NCCN(C(=O)c2ccc3cc(F)ccc3c2)[C@H]1C(=O)O (relative stereo) | 5.1 µM | 52.9 µM | 7.4 µM | 12.3 µM | 3.6 µM |  | 
O=C(O)[C@H]1NCCN(C(=O)c2ccc3cc(Br)ccc3c2)[C@H]1C(=O)O (relative stereo) | 2.2 µM | 16.2 µM | 4.1 µM | 2.7 µM | 2.1 µM |  | 
O=C(O)[C@H]1NCCN(C(=O)c2ccc3cc(I)ccc3c2)[C@H]1C(=O)O (relative stereo) | 1.6 µM | 7.5 µM | 3 µM | 1.3 µM | 1.8 µM | > 100 µM | 
O=C(O)[C@H]1NCCN(C(=O)c2ccc3cc(-c4ccccc4)ccc3c2)[C@H]1C(=O)O (relative stereo) | 2.4 µM | 5.8 µM | > 100 µM | > 100 µM | 5.1 µM | > 100 µM | solubility [12]: Insoluble
O=C(O)[C@H]1NCCN(C(=O)CCc2ccc3ccccc3c2)[C@H]1C(=O)O (relative stereo) | 2.7 µM | 67.8 µM | 5.1 µM | 2.3 µM | 4.1 µM |  | 
O=C(O)c1ccc2cc(C(=O)N3CCN[C@H](C(=O)O)[C@@H]3C(=O)O)ccc2c1 (relative stereo) | > 100 µM | 59.7 µM | > 100 µM | > 100 µM | > 100 µM |  | inhibition [13]: < 5%; inhibition [14]: < 5%; inhibition [15]: < 5%; inhibition [16]: < 5%
O=C(O)c1ccc(-c2ccc(C(=O)N3CCN[C@H](C(=O)O)[C@@H]3C(=O)O)cc2)cc1 (relative stereo) |  | 51.5 µM |  | > 100 µM | > 100 µM |  | inhibition [14]: < 15%; inhibition [16]: < 15%; solubility [12]: Insoluble
O=C(O)[C@H]1NCCN(C(=O)c2ccc(C#Cc3ccccc3)cc2)[C@H]1C(=O)O (relative stereo) | 10.5 µM |  | 138 µM | 24.1 µM | 21.4 µM | > 100 µM | 
O=C(O)[C@H]1NCCN(C(=O)c2ccc(/N=N/c3ccccc3)cc2)[C@H]1C(=O)O (relative stereo) | 10.8 µM |  | 99.3 µM | 12.9 µM | 28 µM | > 100 µM | 
O=C(O)[C@H]1NCCN(C(=O)c2ccc(CCc3ccccc3)cc2)[C@H]1C(=O)O (relative stereo) | > 100 µM | 16.7 µM | > 100 µM | > 100 µM | > 100 µM |  | inhibition [13]: 11.5%; inhibition [14]: > 5%; inhibition [15]: 10.2%; inhibition [16]: 29.1%
O=C(O)[C@H]1NCCN(C(=O)c2ccc3cc(Cl)c4ccccc4c3c2)[C@H]1C(=O)O (relative stereo) | 1.7 µM | 21.8 µM | 7.2 µM | 15.2 µM | 3.2 µM |  | 
O=C(O)[C@H]1NCCN(C(=O)c2ccc3cc(Br)c4ccccc4c3c2)[C@H]1C(=O)O (relative stereo) | 1.2 µM | 12.8 µM | 11.5 µM | 8 µM | 2.8 µM | > 100 µM | Ratio Ki(app) (Rattus norvegicus [7]): 10; Ratio Ki(app) (Rattus norvegicus [8]): 7; Ratio Ki(app) (Rattus norvegicus [9]): 2; Ratio [11]: 9; inhibition [10]: 10%
O=C(O)[C@H]1NCCN(C(=O)c2ccc3cc4ccccc4cc3c2)[C@H]1C(=O)O (relative stereo) | 2.5 µM | 14.4 µM | 10.5 µM | 5.2 µM | 3.4 µM | > 100 µM | 
O=C(O)C1NCCN(C(=O)c2ccc3c(ccc4ccccc43)c2)C1C(=O)O (single isomer, unassigned; (+)) |  | 82 µM |  |  |  |  | 
